{"data": "Assay results pooled from the literature", "target": "Ephrin type-B receptor 3 (EPHB3, Homo sapiens, UniProt P54753)", "note": "Lines come from different studies, so protocols differ."}
{"SMILES": "Nc1ncnc2occ(-c3ccc(NC(=O)Nc4cc(C(F)(F)F)ccc4F)cc3)c12", "assay": "cell-free assay", "conditions": "20 µM", "measurement": "remaining signal", "value": "0%"}
{"SMILES": "CCCOc1ccc([C@H]2[C@H](C(=O)O)[C@@H](c3ccc4c(c3)OCO4)CN2CC(=O)Nc2c(CC)cccc2CC)cc1", "assay": "cell-free assay, competition with immobilised ligand", "conditions": "1 µM", "measurement": "remaining binding", "value": "97%"}
{"SMILES": "Cn1cncc1C1=CN(c2ncnc3[nH]cnc23)CCS1", "assay": "enzyme activity, inhibitor, radiometric", "conditions": "2 µM", "measurement": "inhibition", "value": "20.2%"}
{"SMILES": "CCN(CC)CCNC(=O)c1c(C)[nH]c(/C=C2\\C(=O)Nc3ccc(F)cc32)c1C", "assay": "enzyme activity, inhibitor", "conditions": "10 µM", "measurement": "inhibition", "value": "10%"}
{"SMILES": "Clc1ccc(Nc2nnc(Cc3ccncc3)c3ccccc23)cc1", "assay": "cell-free assay", "conditions": "0.5 µM", "measurement": "remaining signal", "value": "65.1%"}
{"SMILES": "COc1cc2ncnc(Nc3ccc(Oc4ccccc4)cc3C)c2cc1OC", "assay": "enzyme activity, inhibitor", "conditions": "1 µM", "measurement": "inhibition", "value": "1%"}
{"SMILES": "CC(C)(C)C(=O)c1sc(NC2CCCCC2)nc1N", "assay": "enzyme activity, inhibitor", "conditions": "10 µM", "measurement": "remaining activity", "value": "94%"}
{"SMILES": "O=C(Nc1cnn(-c2csc(C(=O)NC3COC3)c2)c1)Nc1c(F)cccc1Cl", "assay": "enzyme activity, inhibitor", "conditions": "5 µM", "measurement": "remaining activity", "value": "96.5%"}
{"SMILES": "CC(C)(C)c1nc(-c2cccc(NS(=O)(=O)c3c(F)cccc3F)c2F)c(-c2ccnc(N)n2)s1", "assay": "enzyme activity, inhibitor, radiometric", "conditions": "1 µM", "measurement": "remaining activity", "value": "92%"}
{"SMILES": "FC(F)c1nc2ccccc2n1-c1nc(N2CCOCC2)nc(N2CCOCC2)n1", "assay": "enzyme activity, inhibitor", "conditions": "10 µM", "measurement": "remaining activity", "value": "113%"}
{"SMILES": "COc1cc(Nc2cnc(C#N)c(O[C@H](C)CN(C)C)n2)ncc1-c1cnn(C)c1", "assay": "enzyme activity, inhibitor, radiometric", "conditions": "10 µM", "measurement": "remaining activity", "value": "23%"}
{"SMILES": "COc1cccc(CNC(=O)c2nc3scc(COCc4ccc(C(=O)O)cc4)c3c(=O)[nH]2)c1", "assay": "cell-free assay, competition with immobilised ligand", "conditions": "1 µM", "measurement": "remaining binding", "value": "85.4%"}
{"SMILES": "Cc1ccc(C(=O)Nc2ccc(CN3CCN(C)CC3)c(C(F)(F)F)c2)cc1C#Cc1cnc2cccnn12", "assay": "cell-free assay", "conditions": "23.5 nM", "measurement": "remaining signal", "value": "100%"}
{"SMILES": "O=c1nc(-c2ccccn2)sc2ccccc12", "assay": "cell-free assay, competition with immobilised ligand", "conditions": "1 µM", "measurement": "remaining binding", "value": "100%"}
{"SMILES": "CC/C(=N\\NC(=O)NCc1cccc(O)c1)c1ccc(O)c(C)c1O", "assay": "enzyme activity, inhibitor", "conditions": "0.1 µM", "measurement": "inhibition", "value": "0.6%"}
{"SMILES": "CN(c1ncccc1CNc1nc(Nc2ccc3c(c2)CC(=O)N3)ncc1C(F)(F)F)S(C)(=O)=O", "assay": "enzyme activity, inhibitor", "conditions": "1 µM", "measurement": "inhibition", "value": "41%"}
{"SMILES": "CS(=O)(=O)N1CCCC(NC(=O)[C@H](CCC2CCCCC2)NC(=O)c2ccc(CNc3ncnc4c3nnn4-c3ccccc3)cc2)C1 (some centres unmarked)", "assay": "cell-free assay, competition with immobilised ligand", "conditions": "0.1 µM", "measurement": "remaining binding", "value": "91%"}
{"SMILES": "CNC(=O)c1cc(Oc2ccc(NC(=O)Nc3ccc(Cl)c(C(F)(F)F)c3)cc2)ccn1", "assay": "enzyme activity, inhibitor", "conditions": "0.3 µM", "measurement": "inhibition", "value": "3%"}
{"SMILES": "COc1cc2nccc(Oc3ccc(NC(=O)Nc4ccc(F)cc4F)c(F)c3)c2cc1OC", "assay": "thermal stability, DSF", "conditions": "10 µM", "measurement": "ΔTm", "value": "5 to 10 °C"}
{"SMILES": "Cc1cc(NC(=O)c2cccc(S(F)(F)(F)(F)F)c2)cc(-n2ccn3nc(-c4cccnc4)cc23)c1", "assay": "cell-free assay, competition with immobilised ligand", "conditions": "1 µM", "measurement": "remaining binding", "value": "100%"}
{"SMILES": "N#CCCc1ccc2c(c1)-c1[nH]c3ccc([N+](=O)[O-])cc3c1CC(=O)N2", "assay": "cell-free assay", "conditions": "0.5 µM", "measurement": "remaining signal", "value": "102%"}
{"SMILES": "Cc1cc(NC(=O)c2cccc3cc(-c4cccc5[nH]nc(N)c45)ccc23)ccc1F", "assay": "enzyme activity, inhibitor", "conditions": "0.1 µM", "measurement": "activity vs control", "value": "88%"}
{"SMILES": "Cn1cc(Cl)c2c(Oc3c(F)cc(Nc4cc(Cl)nc(N)n4)cc3F)ccnc21", "assay": "cell-free assay, competition with immobilised ligand", "conditions": "0.1 µM", "measurement": "remaining binding", "value": "100%"}
{"SMILES": "Cc1ccc(Nc2nccc(N(C)c3ccc4c(C)n(C)nc4c3)n2)cc1S(N)(=O)=O", "assay": "cell-free assay", "conditions": "0.5 µM", "measurement": "remaining signal", "value": "71.7%"}
{"SMILES": "CCCOc1ccc(OC)c(F)c1C(=O)c1ccc(C(=O)N[C@@H]2CNC[C@H]2NC(=O)c2ccc3[nH]ncc3c2)cc1", "assay": "enzyme activity, inhibitor", "conditions": "10 µM", "measurement": "remaining activity", "value": "102%"}
{"SMILES": "CN(C(=O)c1ccccc1)c1cc(N(C)c2ccc3c(c2)CCc2ccc(C(=O)NCCN4CCOCC4)cc2C3=O)ccc1F", "assay": "cell-free assay, competition with immobilised ligand", "conditions": "1 µM", "measurement": "remaining binding", "value": "94%"}
{"SMILES": "O=C1Nc2ccc(Cl)cc2C1=Cc1cc(Cl)c(O)c(Cl)c1", "assay": "cell-free assay", "conditions": "0.5 µM", "measurement": "remaining signal", "value": "91%"}
{"SMILES": "CC(C)CC(=O)N1CCc2nc(-c3ccc(Br)cc3)nc(N(C)Cc3ccccc3)c2C1", "assay": "cell-free assay, competition with immobilised ligand", "conditions": "0.1 µM", "measurement": "remaining binding", "value": "100%"}
{"SMILES": "Cc1sc(C(=O)NC2COC2)cc1-n1cc(NC(=O)Nc2c(F)cccc2Cl)cn1", "assay": "enzyme activity, inhibitor", "conditions": "10 µM", "measurement": "remaining activity", "value": "97.2%"}
